# Test results published in ChEMBL document CHEMBL1275600, “Prophylactic activity of intramuscular peramivir in mice infected with a recombinant influenza A/WSN/33 (H1N1) virus containing the H274Y neuraminidase mutation” (Antimicrob Agents Chemother, 2010).
# Calls of active or inactive are those of the source. No cut-off for these calls is given here.
# Legend:
# Influenza A virus [1] = assay: Antiviral activity against Influenza A/WSN/33 (H1N1) virus infected in mouse assessed as survival rate at 10 mg/kg, po administered 4 days before viral challenge; assay type: functional; settings: A/WSN/1933(H1N1)
# Mus musculus [2] = assay: Toxicity against recombinant Influenza A/WSN/33 (H1N1) virus infected BALB/c mouse assessed as weight loss at 90 mg/kg, im administered as single dose and measured after 14 days; assay type: organism-based; parameters: dose 90 mg/kg, route intramuscular; settings: in vivo, 336 h
# How it was run: (§1)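 Male BALB/c mice, groups of 12, received IM drug at 50 mg/ml in pH 3.0 buffered saline, starting 1 h before intranasal infection with 8 × 10^3 PFU of recombinant virus. Body weight was monitored daily for 14 days. Mean weight loss was compared across regimens by one-way ANOVA, with uninfected PBS-treated mice as reference.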
# [3] = molecular target: Neuraminidase (Influenza A virus (strain A/Wilson-Smith/1933 H1N1) (Influenza A virus(strain A/WS/1933 H1N1))) (UniProt P03470); settings: Influenza A virus (A/WSN/1933(H1N1)); 10 mg/kg
# Mus musculus [4] = assay: Toxicity against recombinant Influenza A/WSN/33 (H1N1) virus infected BALB/c mouse assessed as weight loss at 45 mg/kg, im once daily for 5 days measured after 14 days; assay type: organism-based; parameters: dose 45 mg/kg, route intramuscular; settings: in vivo, 336 h; how it was run: as §1
# Mus musculus [5] = assay: Toxicity against recombinant Influenza A/WSN/33 (H1N1) virus infected BALB/c mouse assessed as weight loss at 45 mg/kg, im administered as single dose and measured after 14 days; assay type: organism-based; parameters: dose 45 mg/kg, route intramuscular; settings: in vivo, 336 h; how it was run: as §1
# [6] = Cmax in mouse at 30 mg/kg, im administered as single dose and measured after 30 mins; assay type: ADME, organism-based; parameters: dose 30 mg/kg, route intramuscular; settings: in vivo
# Influenza A virus [7] = assay: Antiviral activity against recombinant Influenza A/WSN/33 (H1N1) virus infected in BALB/c mouse assessed as survival of mouse at 45 mg/kg, im administered as single dose; assay type: functional, organism-based; parameters: dose 45 mg/kg; settings: A/WSN/1933(H1N1)
# How it was run: (§2)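 Male BALB/c mice, 6–8 weeks old and 20–25 g, were randomized by weight, 4 per cage, in groups of 12. Drug at 50 mg/ml in saline buffered to pH 3.0 was given by IM hip injection, first dose 1 h before challenge. Mice were infected intranasally under isoflurane with 8 × 10^3 PFU of cell-grown recombinant virus in 30 μl PBS. Mortality was recorded daily for 14 days.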
# Influenza A virus [8] = assay: Antiviral activity against Influenza A/WSN/33 (H1N1) virus infected in mouse assessed as survival rate at 10 mg/kg, im administered 4 days before viral challenge; assay type: functional; settings: A/WSN/1933(H1N1), route intramuscular
# [9] = Cmax in mouse at 30 mg/kg, im administered as single dose and measured after 24 hrs; assay type: ADME, organism-based; parameters: dose 30 mg/kg, route intramuscular; settings: in vivo
# Influenza A virus [10] = assay: Antiviral activity against recombinant Influenza A/WSN/33 (H1N1) virus infected in BALB/c mouse assessed as survival of mouse at 90 mg/kg, im administered as single dose; assay type: functional, organism-based; parameters: dose 90 mg/kg; settings: A/WSN/1933(H1N1); how it was run: as §2
# Mus musculus [11] = assay: Toxicity against BALB/c mouse assessed as weight loss in mouse at 45 mg/kg, im once daily for 5 days measured after 14 days; assay type: organism-based; parameters: dose 45 mg/kg, route intramuscular; settings: in vivo, 336 h
# How it was run: (§3)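 Uninfected male BALB/c mice, 6 per group, received IM drug at 45 mg/kg once daily for 5 days, dissolved at 50 mg/ml in pH 3.0 buffered saline, or PBS. Body weight and mortality were monitored daily for 14 days.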
# [12] = molecular target: Neuraminidase (Influenza A virus (strain A/Wilson-Smith/1933 H1N1) (Influenza A virus(strain A/WS/1933 H1N1))) (UniProt P03470); settings: Influenza A virus (A/WSN/1933(H1N1)); 2 to 20 mg/kg
# Influenza A virus [13] = assay: Antiviral activity against recombinant Influenza A/WSN/33 (H1N1) virus infected in BALB/c mouse assessed as survival of mouse at 45 mg/kg, im once daily for 5 days; assay type: functional, organism-based; parameters: dose 45 mg/kg; settings: A/WSN/1933(H1N1); how it was run: as §2
# Mus musculus [14] = assay: Toxicity against BALB/c mouse assessed as mortality at 45 mg/kg, im once daily for 5 days measured after 14 days; assay type: organism-based; parameters: dose 45 mg/kg, route intramuscular; settings: in vivo, 336 h; how it was run: as §3
# Chain of Neuraminidase (Influenza A virus (strain A/Wilson-Smith/1933 H1N1) (Influenza A virus(strain A/WS/1933 H1N1))) (P03470 whole entry): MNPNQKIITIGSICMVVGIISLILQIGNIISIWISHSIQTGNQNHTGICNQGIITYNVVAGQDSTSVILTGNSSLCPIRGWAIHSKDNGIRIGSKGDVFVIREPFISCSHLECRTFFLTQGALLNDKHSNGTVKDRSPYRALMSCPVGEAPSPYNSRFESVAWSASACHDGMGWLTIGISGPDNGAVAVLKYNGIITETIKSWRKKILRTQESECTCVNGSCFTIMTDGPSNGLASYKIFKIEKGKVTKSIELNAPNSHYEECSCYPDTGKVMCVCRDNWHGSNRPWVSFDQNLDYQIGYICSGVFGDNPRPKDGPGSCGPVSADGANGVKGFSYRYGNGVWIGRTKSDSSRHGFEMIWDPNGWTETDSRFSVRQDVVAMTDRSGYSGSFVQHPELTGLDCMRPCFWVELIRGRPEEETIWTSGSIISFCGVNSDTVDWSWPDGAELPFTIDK
smiles,measurement,setting,value
CCC(CC)[C@H](NC(C)=O)[C@@H]1[C@H](O)[C@@H](C(=O)O)C[C@H]1NC(=N)N [PERAMIVIR ANHYDROUS],survival at 10 mg/kg,Influenza A virus [1],50%
same,Activity,Mus musculus [2],Non-toxic
same,T1/2,[3],> 24 h
same,Activity,Mus musculus [4],Non-toxic
same,Activity,Mus musculus [5],Non-toxic
same,Cmax,[6],17700 ng/mL
same,Activity,Influenza A virus [7],Active
same,survival at 10 mg/kg,Influenza A virus [8],100%
same,Cmax,[9],29.3 ng/mL
same,Activity,Influenza A virus [10],Active
same,Activity,Mus musculus [11],Non-toxic
same,T1/2,[12],1.25 h
same,Activity,Influenza A virus [13],Active
same,Activity,Mus musculus [14],Non-toxic
